# According to publication PMC3101112 (Cancer Management and Research, 2011):
# Where “and” joins values, the source holds several entries; their conditions need not be identical. Equal entries are not always repeated.
# How the values were obtained:
# [1] = system: pERK T202Y204 in HUVEC (with BSA); experiment: Cell-based target inhibition assay, HUVEC, VEGF, pERK with BSA; set-up: species or system human; conditions: read-out: Cell-Based Target Inhibition Assays IC50, pERK T202Y204 (with BSA), activator VEGF, with BSA
# EPHA3 = EPHA3 (Homo sapiens, UniProt P29320); experiment: Biochemical inhibition profile, EPHA3; conditions: read-out: Biochemical Inhibition Profile IC50, EPHA3
# [2] = QTc assessment in patients with relapsed AML; type: in vivo, human; conditions: after the single-dose administration, 48-hour follow-up
# In short: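 QTc was corrected by both Bazett and Fridericia formulas and compared with baseline across the 48 h after a single 50 mg oral dose. QTc was set against test-compound plasma concentration. Grade 3 was defined as >500 msec or a rise of >60 msec from baseline, confirmed by 12-lead ECG.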
# PDGF-Rb = PDGF-Rb (Homo sapiens, UniProt P09619); experiment: Biochemical inhibition profile, PDGF-Rb; conditions: read-out: Biochemical Inhibition Profile IC50, PDGF-Rb
# Sequence of PDGF-Rb (P09619 33-1106): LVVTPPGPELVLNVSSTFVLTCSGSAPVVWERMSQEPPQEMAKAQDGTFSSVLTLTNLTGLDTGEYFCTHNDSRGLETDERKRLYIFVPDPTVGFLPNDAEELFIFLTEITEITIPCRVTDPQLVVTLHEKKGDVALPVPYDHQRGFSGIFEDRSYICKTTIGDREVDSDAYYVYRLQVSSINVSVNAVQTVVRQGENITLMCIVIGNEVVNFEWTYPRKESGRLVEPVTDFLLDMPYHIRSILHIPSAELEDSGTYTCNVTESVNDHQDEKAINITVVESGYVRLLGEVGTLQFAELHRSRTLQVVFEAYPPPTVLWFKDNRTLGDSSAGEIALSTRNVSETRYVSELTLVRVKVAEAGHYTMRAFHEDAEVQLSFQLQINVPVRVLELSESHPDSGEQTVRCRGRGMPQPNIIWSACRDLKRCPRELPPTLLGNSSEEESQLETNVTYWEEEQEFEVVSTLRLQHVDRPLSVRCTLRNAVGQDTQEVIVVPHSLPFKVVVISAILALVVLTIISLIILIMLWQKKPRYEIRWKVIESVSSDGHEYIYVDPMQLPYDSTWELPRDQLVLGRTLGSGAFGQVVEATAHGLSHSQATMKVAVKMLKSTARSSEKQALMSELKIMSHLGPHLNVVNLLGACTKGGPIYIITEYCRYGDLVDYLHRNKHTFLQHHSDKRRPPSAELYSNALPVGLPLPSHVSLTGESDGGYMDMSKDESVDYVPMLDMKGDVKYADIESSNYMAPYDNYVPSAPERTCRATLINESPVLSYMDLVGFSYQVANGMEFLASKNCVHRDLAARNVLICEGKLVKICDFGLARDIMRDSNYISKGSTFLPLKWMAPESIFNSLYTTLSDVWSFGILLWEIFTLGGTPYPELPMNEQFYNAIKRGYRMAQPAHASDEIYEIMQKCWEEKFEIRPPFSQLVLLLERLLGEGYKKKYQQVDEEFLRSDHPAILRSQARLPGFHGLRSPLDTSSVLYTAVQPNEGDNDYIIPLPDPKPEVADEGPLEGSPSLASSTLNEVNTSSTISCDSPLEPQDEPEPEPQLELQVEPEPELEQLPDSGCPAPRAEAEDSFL
# KDR = KDR (Homo sapiens, UniProt P35968); experiment: Biochemical inhibition profile, KDR; conditions: read-out: Biochemical Inhibition Profile IC50, KDR
# Sequence of KDR (P35968 20-1356): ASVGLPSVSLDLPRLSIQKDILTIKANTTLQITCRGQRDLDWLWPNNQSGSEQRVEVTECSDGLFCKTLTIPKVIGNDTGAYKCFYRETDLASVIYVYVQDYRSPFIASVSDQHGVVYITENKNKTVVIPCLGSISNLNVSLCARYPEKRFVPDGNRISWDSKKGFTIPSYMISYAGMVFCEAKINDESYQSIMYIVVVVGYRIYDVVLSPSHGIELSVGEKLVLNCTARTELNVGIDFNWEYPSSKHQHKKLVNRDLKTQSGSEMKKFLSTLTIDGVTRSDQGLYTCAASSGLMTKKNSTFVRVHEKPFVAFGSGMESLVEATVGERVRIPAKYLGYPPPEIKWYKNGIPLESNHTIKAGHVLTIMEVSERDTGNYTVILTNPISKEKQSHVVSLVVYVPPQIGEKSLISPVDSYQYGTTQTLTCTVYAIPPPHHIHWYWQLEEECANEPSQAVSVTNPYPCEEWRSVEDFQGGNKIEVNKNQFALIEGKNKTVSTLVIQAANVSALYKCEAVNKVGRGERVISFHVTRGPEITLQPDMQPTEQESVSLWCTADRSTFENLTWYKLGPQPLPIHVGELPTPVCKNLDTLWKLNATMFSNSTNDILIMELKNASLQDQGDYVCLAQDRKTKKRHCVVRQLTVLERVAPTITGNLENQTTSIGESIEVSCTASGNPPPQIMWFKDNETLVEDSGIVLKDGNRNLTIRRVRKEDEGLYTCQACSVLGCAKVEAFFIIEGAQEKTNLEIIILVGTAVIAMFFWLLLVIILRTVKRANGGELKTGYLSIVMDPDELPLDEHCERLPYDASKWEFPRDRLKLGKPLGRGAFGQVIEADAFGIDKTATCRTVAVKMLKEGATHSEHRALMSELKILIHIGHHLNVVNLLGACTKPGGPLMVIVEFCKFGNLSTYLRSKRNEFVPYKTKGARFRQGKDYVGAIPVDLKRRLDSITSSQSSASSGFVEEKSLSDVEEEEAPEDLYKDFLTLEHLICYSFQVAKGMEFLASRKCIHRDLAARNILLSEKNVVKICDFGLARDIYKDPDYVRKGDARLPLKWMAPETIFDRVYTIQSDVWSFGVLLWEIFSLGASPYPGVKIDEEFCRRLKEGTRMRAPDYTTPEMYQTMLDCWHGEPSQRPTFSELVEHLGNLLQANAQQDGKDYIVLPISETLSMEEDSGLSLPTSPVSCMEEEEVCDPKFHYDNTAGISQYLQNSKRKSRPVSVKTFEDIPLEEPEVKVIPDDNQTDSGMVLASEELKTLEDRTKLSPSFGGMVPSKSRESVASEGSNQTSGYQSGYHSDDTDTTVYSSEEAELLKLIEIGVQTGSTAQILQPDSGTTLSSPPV
# EPHA8 = EPHA8 (Homo sapiens, UniProt P29322); experiment: Biochemical inhibition profile, EPHA8; conditions: read-out: Biochemical Inhibition Profile IC50, EPHA8
# AML blasts = experiment: Antileukemia response assessment in patients; type: in vivo, human
# In short: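 Response was judged by WHO criteria on bone marrow aspirates taken at baseline and after four weeks of daily oral dosing (two weeks after amendment). Peripheral blast counts were taken daily during the multidose visit. A sustained fall in peripheral blast counts lasting longer than four weeks also counted as a pharmacodynamic response.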
# VEGF-R3 = VEGF-R3 (Homo sapiens, UniProt P35916); experiment: Biochemical inhibition profile, VEGF-R3; conditions: read-out: Biochemical Inhibition Profile IC50, VEGF-R3
# Sequence of VEGF-R3 (P35916 25-1363): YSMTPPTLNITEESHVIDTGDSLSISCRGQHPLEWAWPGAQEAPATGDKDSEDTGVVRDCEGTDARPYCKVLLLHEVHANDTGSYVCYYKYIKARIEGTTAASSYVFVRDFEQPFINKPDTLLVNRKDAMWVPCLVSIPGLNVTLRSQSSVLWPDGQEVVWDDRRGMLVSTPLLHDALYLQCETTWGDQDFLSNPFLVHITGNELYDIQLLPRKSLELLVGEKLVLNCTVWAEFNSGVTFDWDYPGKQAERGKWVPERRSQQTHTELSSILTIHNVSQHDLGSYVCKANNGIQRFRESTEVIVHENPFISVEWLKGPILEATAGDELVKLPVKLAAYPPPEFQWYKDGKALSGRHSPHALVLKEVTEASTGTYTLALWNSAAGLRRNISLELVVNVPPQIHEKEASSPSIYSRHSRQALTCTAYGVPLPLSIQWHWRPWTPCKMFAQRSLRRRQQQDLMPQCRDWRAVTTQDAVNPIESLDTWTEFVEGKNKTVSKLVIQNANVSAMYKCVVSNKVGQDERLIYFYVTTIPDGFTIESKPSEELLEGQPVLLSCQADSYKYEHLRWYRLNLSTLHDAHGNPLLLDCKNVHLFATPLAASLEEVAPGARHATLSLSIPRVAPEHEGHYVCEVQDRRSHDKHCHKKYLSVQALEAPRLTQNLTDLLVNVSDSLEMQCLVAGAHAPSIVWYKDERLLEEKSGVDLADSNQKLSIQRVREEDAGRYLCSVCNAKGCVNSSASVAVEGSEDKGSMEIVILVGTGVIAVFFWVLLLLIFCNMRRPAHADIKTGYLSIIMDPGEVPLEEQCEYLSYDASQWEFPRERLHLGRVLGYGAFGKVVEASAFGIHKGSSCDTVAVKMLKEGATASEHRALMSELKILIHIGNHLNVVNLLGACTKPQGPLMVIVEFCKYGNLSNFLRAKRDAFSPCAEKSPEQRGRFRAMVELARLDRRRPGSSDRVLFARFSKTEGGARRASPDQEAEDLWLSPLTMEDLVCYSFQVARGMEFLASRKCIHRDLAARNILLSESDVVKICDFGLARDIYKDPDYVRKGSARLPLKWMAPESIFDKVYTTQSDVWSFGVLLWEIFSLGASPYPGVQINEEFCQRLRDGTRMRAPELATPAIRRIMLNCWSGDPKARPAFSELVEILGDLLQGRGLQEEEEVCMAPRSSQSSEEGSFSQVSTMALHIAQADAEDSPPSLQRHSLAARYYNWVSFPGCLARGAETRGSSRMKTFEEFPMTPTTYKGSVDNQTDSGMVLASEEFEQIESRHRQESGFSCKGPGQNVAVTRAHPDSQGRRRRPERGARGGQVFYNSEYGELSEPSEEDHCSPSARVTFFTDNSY
# EPHA1 = EPHA1 (Homo sapiens, UniProt P21709); experiment: Biochemical inhibition profile, EPHA1; conditions: read-out: Biochemical Inhibition Profile IC50, EPHA1
# Sequence of EPHA1 (P21709 26-976): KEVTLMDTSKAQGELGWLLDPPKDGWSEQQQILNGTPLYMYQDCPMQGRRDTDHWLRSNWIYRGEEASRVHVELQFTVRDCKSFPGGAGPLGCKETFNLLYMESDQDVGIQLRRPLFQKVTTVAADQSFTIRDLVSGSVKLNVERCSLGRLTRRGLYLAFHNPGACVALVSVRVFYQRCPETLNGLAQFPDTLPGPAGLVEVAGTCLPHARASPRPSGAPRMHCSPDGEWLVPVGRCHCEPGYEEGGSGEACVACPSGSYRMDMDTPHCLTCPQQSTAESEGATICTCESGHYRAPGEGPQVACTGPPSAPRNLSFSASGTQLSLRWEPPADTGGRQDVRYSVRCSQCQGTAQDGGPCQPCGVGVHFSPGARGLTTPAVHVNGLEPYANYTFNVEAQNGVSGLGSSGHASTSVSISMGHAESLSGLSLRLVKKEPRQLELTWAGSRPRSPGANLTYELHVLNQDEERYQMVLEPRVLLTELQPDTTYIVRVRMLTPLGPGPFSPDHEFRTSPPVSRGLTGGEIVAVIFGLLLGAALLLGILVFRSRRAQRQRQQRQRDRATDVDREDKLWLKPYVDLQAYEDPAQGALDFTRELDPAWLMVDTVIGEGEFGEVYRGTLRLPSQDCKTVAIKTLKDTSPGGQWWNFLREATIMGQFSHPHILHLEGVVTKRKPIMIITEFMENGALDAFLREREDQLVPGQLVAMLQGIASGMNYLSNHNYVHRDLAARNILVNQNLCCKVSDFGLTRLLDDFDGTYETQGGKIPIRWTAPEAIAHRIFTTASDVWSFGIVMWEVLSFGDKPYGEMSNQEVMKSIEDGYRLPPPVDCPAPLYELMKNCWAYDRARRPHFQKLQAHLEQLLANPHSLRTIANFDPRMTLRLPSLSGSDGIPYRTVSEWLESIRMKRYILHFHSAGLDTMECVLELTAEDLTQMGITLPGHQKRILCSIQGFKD
# [3] = system: human ether-à-go-go-related gene (hERG); conditions: read-out: hERG IC50; ref data on file, Eli Lilly and Company; cited from earlier work
# [4] = Plasma pharmacokinetics in patients with relapsed AML; type: in vivo, human
# In short: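 Relapsed AML patients got 50 mg test compound orally after an ~8 h fast, without the probe cocktail. Plasma was sampled over 48 h after a single dose and over 12 h after one week of once-daily dosing. Tmax, Cmax, AUC and oral clearance came from noncompartmental analysis.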
# EPHA2 = EPHA2 (Homo sapiens, UniProt P29317); experiment: Biochemical inhibition profile, EPHA2; conditions: read-out: Biochemical Inhibition Profile IC50, EPHA2
# EPHB4 = EPHB4 (Homo sapiens, UniProt P54760); conditions: read-out: Biochemical Inhibition Profile IC50, EPHB4
# [5] = AML patients, single and multiple oral doses 50 mg
# [6] = Visit 0, single oral dose 50 mg, Max of N 5
# [7] = Visit 0, single oral dose 50 mg, Min of N 5
# [8] = Visit 0, single oral dose 50 mg, individual subjects (AML patients)
# [9] = Visit 1, multiple oral doses 50 mg once daily, Max of N 5
# [10] = Visit 1, multiple oral doses 50 mg once daily, Min of N 5
# [11] = Visit 2, after multiple oral doses 50 mg, Max of N 2
# [12] = Visit 2, after multiple oral doses 50 mg, Min of N 2
smiles,measurement,setting,value
Cc1cc(-c2ccn3c(-c4ccc(CC(=O)Nc5cccc(C(F)(F)F)c5)c(F)c4)cnc3c2)ccn1 [LY2457546],IC50,[1],0.0414 µM
same,IC50,EPHA3,0.0998 µM
same,QTc prolongation after Bazet and Fridericia corrections,[2],not present
same,IC50,PDGF-Rb,0.0257 µM
same,IC50,KDR,0.028 µM
same,IC50,EPHA8,0.0335 µM
same,Antileukemia response,"AML blasts; five treated patients, 50 mg/day",No medically relevant responses
same,Leukocyte and blast cell counts,"AML blasts; one of the five patients (B), through day 10",significant but transient decrease
same,IC50,VEGF-R3,0.0341 µM
same,IC50,EPHA1,0.616 µM
same,IC50,[3],0.2 µM
same,Elimination within 24 hours,"[4]; AML patients, 50 mg/day orally",virtually no elimination
same,Accumulation in plasma,[4]; [5],Extensive accumulation
same,Terminal elimination half-life,[4]; [5],no terminal elimination half-life could be defined
same,"AUC0_24, Max",[4]; [6],41.5 µg·h/mL
same,"AUClast, Max",[4]; [6],79.2 µg·h/mL
same,"Clast, Max",[4]; [6],1.35406 µg/mL
same,"Cmax, Max",[4]; [6],2.40655 µg/mL
same,"Tlast, Max",[4]; [6],48 h
same,"Tmax, Max",[4]; [6],48 h
same,"AUC0_24, Min",[4]; [7],1.85 µg·h/mL
same,"AUClast, Min",[4]; [7],1.85 µg·h/mL
same,"Clast, Min",[4]; [7],0.078459 µg/mL
same,"Cmax, Min",[4]; [7],0.105113 µg/mL
same,"Tlast, Min",[4]; [7],24 h
same,"Tmax, Min",[4]; [7],2 h
same,AUC0_24,[4]; [8],2.52 µg·h/mL and 8.93 µg·h/mL and 41.5 µg·h/mL and 1.85 µg·h/mL and 3.42 µg·h/mL
same,AUClast,[4]; [8],6.03 µg·h/mL and 16.1 µg·h/mL and 79.2 µg·h/mL and 1.85 µg·h/mL and 3.42 µg·h/mL
same,Clast,[4]; [8],0.154876 µg/mL and 0.302003 µg/mL and 1.35406 µg/mL and 0.105113 µg/mL and 0.078459 µg/mL
same,Cmax,[4]; [8],0.154876 µg/mL and 0.604581 µg/mL and 2.40655 µg/mL and 0.105113 µg/mL and 0.394238 µg/mL
same,Tlast,[4]; [8],48 h and 24 h
same,Tmax,[4]; [8],48 h and 2 h and 4 h and 24 h
same,"AUC0_24, Max","[4]; Visit 1, multiple oral doses 50 mg once daily, Max of N 3",69.1 µg·h/mL
same,"AUClast, Max",[4]; [9],69.2 µg·h/mL
same,"Clast, Max",[4]; [9],2.830537 µg/mL
same,"Cmax, Max",[4]; [9],3.812913 µg/mL
same,"Tlast, Max",[4]; [9],48 h
same,"Tmax, Max",[4]; [9],8 h
same,"AUC0_24, Min","[4]; Visit 1, multiple oral doses 50 mg once daily, Min of N 3",2.32 µg·h/mL
same,"AUClast, Min",[4]; [10],3.61 µg·h/mL
same,"Clast, Min",[4]; [10],0.028097 µg/mL
same,"Cmax, Min",[4]; [10],0.12344 µg/mL
same,"Tlast, Min",[4]; [10],8 h
same,"Tmax, Min",[4]; [10],0 h
same,"AUC0_24, Max",[4]; [11],41.5 µg·h/mL
same,"AUClast, Max",[4]; [11],93.4 µg·h/mL
same,"Clast, Max",[4]; [11],2.190006 µg/mL
same,"Cmax, Max",[4]; [11],2.190006 µg/mL
same,"Tlast, Max",[4]; [11],48 h
same,"Tmax, Max",[4]; [11],48 h
same,"AUC0_24, Min",[4]; [12],18.5 µg·h/mL
same,"AUClast, Min",[4]; [12],38.4 µg·h/mL
same,"Clast, Min",[4]; [12],0.708777 µg/mL
same,"Cmax, Min",[4]; [12],1.087972 µg/mL
same,"Tlast, Min",[4]; [12],48 h
same,"Tmax, Min",[4]; [12],0 h
same,IC50,EPHA2,0.0374 µM
same,IC50,EPHB4,0.0398 µM
